Measured values: ChEMBL document CHEMBL1153425, “Inhibitory effects of sesquiterpene lactones isolated from Eupatorium chinense L. on IgE-mediated degranulation in rat basophilic leukemia RBL-2H3 cells and passive cutaneous anaphylaxis reaction in mice” (Bioorg Med Chem, 2009)
Active and inactive are the calls of the source. No cut-off for these calls is given here.

Experiments:
RBL-2H3 [1] = test: Inhibition of DNP/BSA-stimulated histamine release in IgE-sensitized rat RBL2H3 cells at 5 to 10 uM after 30 mins by fluorimetry; type: functional, cell-based
In short: (§1)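 RBL-2H3 cells are plated at 5×10^5 cells/ml, cultured 1 h, then sensitized 24 h with mouse anti-DNP IgE (0.45 µg/ml). After washes, cells sit in Siraganian buffer (pH 7.2; 5.6 mM glucose, 1 mM CaCl2, 0.1% BSA) at 37 °C for 10 min. They are pretreated with 5 or 10 µM compound at 37 °C for 30 min, then challenged with DNP-BSA (10 µg/ml) for 10 min. The reaction is stopped on ice and supernatant taken. Read-outs: β-hexosaminidase by 1 mM p-nitrophenyl-N-acetyl-β-D-glucosaminide in citrate pH 4.5, 37 °C 1 h, A405; histamine by n-butanol/chloroform extraction and o-phthalaldehyde fluorescence (ex 360/em 450), expressed as % inhibition relative to positive and negative controls. Values are mean ± SEM, n=10.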

RBL-2H3 [2] = test: Inhibition of A-23187-stimulated beta-hexosamonidase release in IgE-sensitized rat RBL2H3 cells at 5 to 10 uM after 30 mins; type: functional, cell-based
RBL-2H3 [3] = test: Inhibition of DNP/BSA-stimulated intracellular ROS release in IgE-sensitized rat RBL2H3 cells at 10 uM after 30 mins using CM-H2DCF-DA probe by fluorimetry; type: functional, cell-based
In short: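 IgE-sensitized RBL-2H3 cells (5×10^4/well) are loaded with 10 µM CM-H2DCF-DA for 30 min at 37 °C and washed with PBS. They are then exposed 30 min to 10 µM compound and stimulated with DNP-BSA (10 µg/ml). DCF fluorescence is read at ex 490/em 530 nm.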

[4] = test system: Radical scavenging activity; test: Antioxidant activity assessed as DPPH-radical scavenging activity at 10 uM; type: functional
RBL-2H3 [5] = test: Inhibition of DNP/BSA-stimulated beta-hexosamonidase release in IgE-sensitized rat RBL2H3 cells at 5 to 10 uM after 30 mins by colorimetry; type: functional, cell-based; in short: as §1
RBL-2H3 [6] = test: Inhibition of DNP/BSA-stimulated p38MAPK phosphorylation in IgE-sensitized rat RBL2H3 cells after 10 mins by Western blot; type: functional, cell-based
In short: (§2)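 Compound-treated, IgE-sensitized RBL-2H3 cells are stimulated with DNP-BSA for 10 min and lysed in RIPA buffer with protease and phosphatase inhibitors. Lysate (20 µg protein) is run on SDS-PAGE and blotted to PVDF. Membranes are blocked with 5% milk/TPBS and probed with primary antibodies, then […] secondaries. Detection is by ECL chemiluminescence.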

RBL-2H3 [7] = test: Inhibition of DNP/BSA-stimulated ratio of phospho-Akt to total-Akt level in IgE-sensitized rat RBL2H3 cells after 10 mins by Western blot; type: functional, cell-based; in short: as §2
RBL-2H3 [8] = test: Inhibition of DNP/BSA-stimulated JNK1/2 phosphorylation in IgE-sensitized rat RBL2H3 cells after 10 mins by Western blot; type: functional, cell-based; in short: as §2
RBL-2H3 [9] = test: Inhibition of DNP/BSA-stimulated ERK1/2 phosphorylation in IgE-sensitized rat RBL2H3 cells after 10 mins by Western blot; type: functional, cell-based; in short: as §2
RBL-2H3 [10] = test: Inhibition of DNP/BSA-stimulated intracellular calcium release in IgE-sensitized rat RBL2H3 cells at 10 uM after 30 mins by fluorimetry; type: functional, cell-based
In short: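 IgE-sensitized (0.45 µg/ml anti-DNP IgE, 24 h) RBL-2H3 cells at 5×10^4/well are loaded with Fluo-3 AM for 1 h. They are then incubated 30 min in loading buffer containing 10 µM compound. Ca2+ change after DNP-BSA (10 µg/ml) is read by fluorescence plate reader, ex 490/em 530 nm. Values are mean ± SEM, n=32.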

SMILES | Activity (RBL-2H3 [1]) | Activity (RBL-2H3 [2]) | Activity (RBL-2H3 [3]) | Activity [4] | Activity (RBL-2H3 [5]) | Activity (RBL-2H3 [6]) | Activity (RBL-2H3 [7]) | Activity (RBL-2H3 [8]) | Activity (RBL-2H3 [9]) | Activity (RBL-2H3 [10])
C=C1C(=O)O[C@@H]2/C=C(\C)[C@@H](O)C/C=C(/C=O)C[C@@H](OC(=O)C(C)CC)[C@@H]12 (stereo not given in full) | Active | Active | inactive | inactive | Active | Active | Active | inactive | inactive | Active
C=C1C(=O)O[C@@H]2/C=C(\C)C[C@H](O)/C=C(\C)C[C@@H](OC(=O)/C(=C\C)CO)[C@@H]12 | Active | Active | inactive | inactive | Active | Active | Active | inactive | inactive | Active
C=C1C(=O)O[C@@H]2/C=C(/C)[C@@H](OC(C)=O)C[C@H]3O[C@]3(C)C[C@@H](OC(=O)/C(=C/C)CO)[C@@H]12 |  |  | inactive | inactive |  | Active | Active | inactive | inactive | 
C=C1C(=O)O[C@@H]2/C=C(\C)[C@@H](O)C/C=C(\C)C[C@@H](OC(=O)/C(=C\C)CO)[C@@H]12 |  |  | inactive | inactive |  | Active | Active | inactive | inactive | 
C=C1C(=O)O[C@H]2/C=C(/C)[C@@H](OC(C)=O)C/C=C(\C)C[C@@H](OC(=O)/C(=C/C)CO)[C@@H]12 |  |  | inactive | inactive |  | Active | Active | inactive | inactive | 
C=C1C(=O)O[C@H]2/C=C(/C)[C@@H](OC(C)=O)C/C=C(\CO)C[C@@H](OC(=O)C(C)CC)[C@@H]12 (stereo not given in full) |  |  | inactive | inactive |  | Active | Active | inactive | inactive | 
C=C1C(=O)O[C@H]2/C=C(/C)[C@H](OC(C)=O)C[C@@H]3O[C@]3(C)C[C@@H](OC(=O)/C(=C/C)CO)[C@@H]12 |  |  | inactive | inactive |  | Active | Active | inactive | inactive | 
